Legend:
[1] = target: Integrin alpha-IIb/beta-3 (Homo sapiens, UniProt P05106+P08514); assay: Displacement of biotinylated fibrinogen from human glycoprotein 2b/3a receptor after 2 hrs by chemiluminescence assay; type: protein-complex assay
In short: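 Solid-phase competitive binding: purified human GPIIb/IIIa coated overnight at 4 °C in Tris buffer pH 7.4 with 1 mM Ca2+, Mg2+, Mn2+; blocked with 1% BSA. Serially diluted inhibitor plus biotinylated human fibrinogen, 2 h rt; peroxidase anti-biotin antibody 1 h, chemiluminescent read.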

Coagulation factor X = Coagulation factor X (Homo sapiens, UniProt P00742); assay: Inhibition of F10a (unknown origin) using S-2222 as substrate incubated for 15 mins prior to substrate addition measured every 10 secs by spectrophotometric analysis
In short: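 Inhibitor 0.5–100 µM (from 10 mM DMSO stocks) preincubated with enzyme in HBSA buffer 15 min, 25 °C; A405 read every 10 s. Triplicate, three inhibitor × two substrate concentrations; Ki from initial linear rates via Cheng–Prusoff, averaged.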

Trypsin = Trypsin (Homo sapiens, UniProt P07477+P07478+P35030); assay: Inhibition of trypsin (unknown origin) using S-2222 as substrate incubated for 15 mins prior to substrate addition measured every 10 secs by spectrophotometric analysis; type: protein assay
In short: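 Trypsin at 0.5 nkat/mL final with S-2222 at 50 and 100 µM final. Inhibitor 0.5–100 µM, diluted from 10 mM DMSO stocks, preincubated 15 min at 25 °C with enzyme in HBSA buffer before substrate; absorbance at 405 nm every 10 s. Triplicate at three inhibitor and two substrate levels; Ki from initial rates (Cheng–Prusoff), averaged.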

Prothrombin = Prothrombin (Homo sapiens, UniProt P00734); assay: Inhibition of thrombin (unknown origin) using S-2238 as substrate incubated for 15 mins prior to substrate addition measured every 10 secs by spectrophotometric analysis

Chain of Coagulation factor X (P00742 41-179 limits assumed): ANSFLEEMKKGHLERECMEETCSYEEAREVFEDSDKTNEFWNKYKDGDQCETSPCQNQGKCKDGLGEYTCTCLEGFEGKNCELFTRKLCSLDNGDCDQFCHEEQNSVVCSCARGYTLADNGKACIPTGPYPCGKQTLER
Chain of Coagulation factor X (P00742 235-488 limits assumed): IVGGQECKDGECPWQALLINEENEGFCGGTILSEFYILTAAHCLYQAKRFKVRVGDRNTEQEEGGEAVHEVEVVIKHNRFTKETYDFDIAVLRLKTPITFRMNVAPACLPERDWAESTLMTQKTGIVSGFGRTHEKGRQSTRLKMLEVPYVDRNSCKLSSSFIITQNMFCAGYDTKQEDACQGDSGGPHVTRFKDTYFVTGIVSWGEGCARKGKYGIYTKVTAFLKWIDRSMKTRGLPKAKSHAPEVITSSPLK
Chain of Integrin alpha-IIb/beta-3 (P05106 27-788 limits assumed): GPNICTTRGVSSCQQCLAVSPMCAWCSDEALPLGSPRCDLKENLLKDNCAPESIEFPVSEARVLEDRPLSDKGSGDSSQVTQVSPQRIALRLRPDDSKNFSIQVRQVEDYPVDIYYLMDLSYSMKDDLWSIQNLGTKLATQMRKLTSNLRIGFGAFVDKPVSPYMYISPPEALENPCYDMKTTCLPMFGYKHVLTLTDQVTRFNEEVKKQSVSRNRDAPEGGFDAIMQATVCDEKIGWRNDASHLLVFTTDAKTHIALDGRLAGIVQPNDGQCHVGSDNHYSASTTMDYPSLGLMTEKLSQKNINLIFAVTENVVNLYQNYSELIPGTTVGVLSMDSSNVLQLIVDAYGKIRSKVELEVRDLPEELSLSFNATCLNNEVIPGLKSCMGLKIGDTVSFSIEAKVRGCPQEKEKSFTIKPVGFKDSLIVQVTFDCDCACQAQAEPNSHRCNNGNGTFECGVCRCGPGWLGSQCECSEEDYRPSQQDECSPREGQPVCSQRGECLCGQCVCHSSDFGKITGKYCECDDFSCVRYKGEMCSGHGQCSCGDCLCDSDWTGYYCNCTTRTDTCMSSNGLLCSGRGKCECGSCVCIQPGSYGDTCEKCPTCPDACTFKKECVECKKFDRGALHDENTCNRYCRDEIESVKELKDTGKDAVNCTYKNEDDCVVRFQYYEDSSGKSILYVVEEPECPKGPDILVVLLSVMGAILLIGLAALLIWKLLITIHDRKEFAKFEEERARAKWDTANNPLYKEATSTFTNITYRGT
Chain of Integrin alpha-IIb/beta-3 (P08514 32-887 limits assumed): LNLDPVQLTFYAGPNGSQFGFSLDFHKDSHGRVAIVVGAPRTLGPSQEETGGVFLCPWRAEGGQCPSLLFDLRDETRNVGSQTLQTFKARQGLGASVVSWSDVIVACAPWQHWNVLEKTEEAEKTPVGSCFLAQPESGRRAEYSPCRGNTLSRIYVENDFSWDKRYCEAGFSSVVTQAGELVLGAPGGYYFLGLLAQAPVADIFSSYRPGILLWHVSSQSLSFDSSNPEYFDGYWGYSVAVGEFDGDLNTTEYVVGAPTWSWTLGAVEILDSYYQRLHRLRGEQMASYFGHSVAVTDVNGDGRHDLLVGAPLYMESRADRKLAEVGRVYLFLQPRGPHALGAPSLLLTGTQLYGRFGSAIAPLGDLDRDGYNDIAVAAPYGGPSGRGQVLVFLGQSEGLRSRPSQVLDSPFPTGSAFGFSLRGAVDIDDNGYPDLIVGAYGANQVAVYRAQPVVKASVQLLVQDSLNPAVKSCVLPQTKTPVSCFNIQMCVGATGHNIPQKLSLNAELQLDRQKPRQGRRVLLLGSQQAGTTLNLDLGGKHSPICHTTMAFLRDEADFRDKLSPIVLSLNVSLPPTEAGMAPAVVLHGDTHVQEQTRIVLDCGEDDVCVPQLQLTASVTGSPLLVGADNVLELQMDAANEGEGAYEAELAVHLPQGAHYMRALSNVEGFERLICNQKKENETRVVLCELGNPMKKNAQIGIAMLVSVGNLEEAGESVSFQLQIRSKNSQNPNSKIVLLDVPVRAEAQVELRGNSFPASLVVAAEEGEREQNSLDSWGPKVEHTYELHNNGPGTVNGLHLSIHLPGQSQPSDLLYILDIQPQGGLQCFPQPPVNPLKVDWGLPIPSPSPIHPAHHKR
Chain of Integrin alpha-IIb/beta-3 (P08514 891-1039 limits assumed): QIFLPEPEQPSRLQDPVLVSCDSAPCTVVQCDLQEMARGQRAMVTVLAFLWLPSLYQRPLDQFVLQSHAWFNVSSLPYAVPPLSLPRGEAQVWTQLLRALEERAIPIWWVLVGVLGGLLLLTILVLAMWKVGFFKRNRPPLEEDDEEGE

| Structure (SMILES) | IC50 [1] | Ki (Coagulation factor X) | Ki (Trypsin) | Ki (Prothrombin) |
| --- | --- | --- | --- | --- |
| O=C(NC[C@@H]1CN(c2ccc(N3CCC(C(=O)O)CC3)cc2)C(=O)O1)c1ccc(Cl)s1 | > 300 µM |  |  |  |
| Nc1ncc(C(=O)NC[C@H]2CN(c3ccc(N4CCC(C(=O)O)CC4)cc3)C(=O)O2)s1.O=C(O)C(F)(F)F | 78.4 µM | 48.8 µM | > 100 µM | > 100 µM |
| CCOC(=O)C1CCCN(c2ccc(N3C[C@H](CNC(=O)c4cnc(N)s4)OC3=O)cc2)C1.O=C(O)C(F)(F)F (stereo partly specified) | > 300 µM | 49.3 µM | > 100 µM | > 100 µM |
| Nc1ncc(C(=O)NC[C@H]2CN(c3ccc(N4CCCC(C(=O)O)C4)cc3)C(=O)O2)s1.O=C(O)C(F)(F)F (stereo partly specified) | > 300 µM | 47.5 µM | > 100 µM | > 100 µM |
| CCOC(=O)C1CCCCN1c1ccc(N2C[C@H](CNC(=O)c3cnc(N)s3)OC2=O)cc1.O=C(O)C(F)(F)F (stereo partly specified) | > 300 µM | 28.7 µM | > 100 µM | > 100 µM |
| O=C(NC[C@@H]1CN(c2ccc(N3CCC(C(=O)O)CC3)cc2)C(=O)O1)c1ccc(-c2noc(=O)[nH]2)cc1 | 0.87 µM | > 100 µM | > 100 µM | > 100 µM |
| O=C(O)C1CCN(c2ccc(N3C[C@H](CNCc4ccc(-c5noc(=O)[nH]5)cc4)OC3=O)cc2)CC1 | 0.89 µM | > 100 µM | > 100 µM | > 100 µM |
| CC(=O)O.CCOC(=O)C1CCN(c2ccc(N3C[C@H](CNC(=O)c4ccc(C(=N)N)cc4)OC3=O)cc2)CC1 | 14 µM | > 100 µM | 5.65 µM | > 100 µM |
| CC(=O)O.CCOC(=O)C1CCN(c2ccc(N3C[C@@H](CNC(=O)c4ccc(C(=N)N)cc4)OC3=O)cc2)CC1 | 96 µM | > 100 µM | 3.06 µM | > 100 µM |
| CC(=O)O.N=C(N)c1ccc(C(=O)NC[C@H]2CN(c3ccc(N4CCC(C(=O)O)CC4)cc3)C(=O)O2)cc1 | 12 µM | 43 µM | 8.95 µM | > 100 µM |
| CC(=O)O.N=C(N)c1ccc(C(=O)NC[C@@H]2CN(c3ccc(N4CCC(C(=O)O)CC4)cc3)C(=O)O2)cc1 | 4.7 µM | 62.9 µM | 3.79 µM | > 100 µM |
| Nc1cc(C(=O)NC[C@@H]2CN(c3ccc(N4CCC(C(=O)O)CC4)cc3)C(=O)O2)ccc1Cl | 12.8 µM | 57.7 µM | > 100 µM | > 100 µM |
| O=C(NC[C@H]1CN(c2ccc(N3CCC(C(=O)O)CC3)cc2)C(=O)O1)c1ccc(Cl)c(-c2noc(=O)[nH]2)c1 | 15.3 µM | 89.7 µM | > 100 µM | > 100 µM |

Results, then the molecule that gave them:

| IC50 [1] | Ki (Coagulation factor X) | Ki (Trypsin) | Ki (Prothrombin) | Structure (SMILES) |
| --- | --- | --- | --- | --- |
| > 300 µM |  |  |  | O=C(NC[C@H]1CN(c2ccc(N3CCC(C(=O)O)CC3)cc2)C(=O)O1)c1ccc(Cl)s1 |
| > 300 µM | 54.4 µM | > 100 µM | > 100 µM | CCOC(=O)C1CCN(c2ccc(N3C[C@H](CNC(=O)c4cnc(N)s4)OC3=O)cc2)CC1.O=C(O)C(F)(F)F |
| > 300 µM | 111 µM | > 100 µM | > 100 µM | CCOC(=O)C1CCN(c2ccc(N3C[C@@H](CNC(=O)c4cnc(N)s4)OC3=O)cc2)CC1.O=C(O)C(F)(F)F |
| 16.8 µM | 88.2 µM | > 100 µM | > 100 µM | Nc1ncc(C(=O)NC[C@@H]2CN(c3ccc(N4CCC(C(=O)O)CC4)cc3)C(=O)O2)s1.O=C(O)C(F)(F)F |
| > 300 µM | 38.2 µM | > 100 µM | > 100 µM | CCOC(=O)C1CCN(c2ccc(N3C[C@H](CNC(=O)c4cnc(N)s4)OC3=O)cc2)C(=O)C1.O=C(O)C(F)(F)F (stereo partly specified) |
| > 300 µM | 55.6 µM | > 100 µM | > 100 µM | CCOC(=O)C1(C)CCCN(c2ccc(N3C[C@H](CNC(=O)c4cnc(N)s4)OC3=O)cc2)C1=O.O=C(O)C(F)(F)F (stereo partly specified) |
| > 300 µM | 11.2 µM | > 100 µM | > 100 µM | CC1(C(=O)O)CCCN(c2ccc(N3C[C@H](CNC(=O)c4cnc(N)s4)OC3=O)cc2)C1=O.O=C(O)C(F)(F)F (stereo partly specified) |
| 16 µM | > 100 µM | > 100 µM | > 100 µM | O=C(NC[C@H]1CN(c2ccc(N3CCC(C(=O)O)CC3)cc2)C(=O)O1)c1ccc(-c2noc(=O)[nH]2)cc1 |
| 0.26 µM | 94.8 µM | > 100 µM | > 100 µM | O=C(O)C1CCN(c2ccc(N3C[C@@H](CNCc4ccc(-c5noc(=O)[nH]5)cc4)OC3=O)cc2)CC1 |
| 55 µM | 34.3 µM | 2.17 µM | > 100 µM | CC(=O)O.CCOC(=O)C1CCN(c2ccc(N3C[C@H](CNCc4ccc(C(=N)N)cc4)OC3=O)cc2)CC1 |
| 35 µM | 25.6 µM | 6.59 µM | > 100 µM | CC(=O)O.CCOC(=O)C1CCN(c2ccc(N3C[C@@H](CNCc4ccc(C(=N)N)cc4)OC3=O)cc2)CC1 |
| 2.2 µM | 54.1 µM | 17.8 µM | 53 µM | CC(=O)O.N=C(N)c1ccc(CNC[C@H]2CN(c3ccc(N4CCC(C(=O)O)CC4)cc3)C(=O)O2)cc1 |
| > 300 µM | 10.8 µM | > 100 µM | > 100 µM | CCOC(=O)C1CCN(c2ccc(N3C[C@H](CNC(=O)c4ccc(Cl)c(N)c4)OC3=O)cc2)CC1 |
| > 300 µM | 82.3 µM | > 100 µM | > 100 µM | CCOC(=O)C1CCN(c2ccc(N3C[C@@H](CNC(=O)c4ccc(Cl)c(N)c4)OC3=O)cc2)CC1 |
| 25.8 µM | 37 µM | > 100 µM | > 100 µM | Nc1cc(C(=O)NC[C@H]2CN(c3ccc(N4CCC(C(=O)O)CC4)cc3)C(=O)O2)ccc1Cl |
